Compound activity: PubChem BioAssay, Johns Hopkins Ion Channel Center
Only some compounds are listed: those with a hit (about 3.8% of all), similar ones and a draw of the others.
KCNQ1 inh – inhibitors of human KCNQ1 potassium channel | hit rate 1.3% among 310,000 | AID 2642 | B-score at 10 µM | CHO-K1 KCNQ1, FluxOR thallium flux fluorescence; active compounds read high;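 active = compounds whose thallium flux B-score, printed positive for inhibition, exceeds three library SD while starting fluorescence stays within three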;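 also: channel opened by potassium depolarization with thallium stimulus after 20 min compound exposure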
hERG rescue – hERG (human) protection from proarrhythmic block | CHO-hERG, FluxOR thallium flux, dofetilide IC70 present | activation (rescue from dofetilide block), less the hit threshold, % at 10 µM | hit rate 0.51% among 310,000;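 active = activation above the mean of controls blocked by dofetilide plus 5 SD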;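 also: thallium influx through hERG after potassium depolarization seen as dye fluorescence rise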
KCNQ1 act – human KCNQ1 channel potentiation or activation. P51787. CHO-K1 KCNQ1, thallium flux FluxOR fluorescence; active compounds read high. B-score at 10 µM. hit rate 0.35% among 310,000. AID 2648;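 active = fluorescence ratio B-score, a plate-corrected score, at least three library SD, with initial intensity B-score within 5 SD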
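Schedule – 37 °C overnight plating, 90-min dark dye load, 20-min compound pretreatment · System – stable KCNQ1 CHO-K1 line · Probe or stimulus – thallium- and potassium-containing depolarizing buffer · Measured by – kinetic FluxOR fluorescence, 10 s baseline plus 110 s post-stimulus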
KCNK3 inh – human KCNK3 channel inhibition, primary screen; O14649; CHO-KCNK3 thallium flux, FluxOR fluorescence; active compounds read low; B-score at 10 µM; hit rate 0.84% among 340,000; AID 602410;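 active = B-score under library mean minus 4 SD, starting fluorescence ratio at most library mean plus 5 SD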;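 also: more negative B-score means stronger inhibition of thallium flux through KCNK3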
Kir21 block – inhibitors of mouse Kir2.1 inward-rectifier potassium channel; P35561; HEK293-Kir2.1, FluxOR thallium flux fluorescence; active compounds read low; B-score at 10 µM; hit rate 0.85% among 310,000;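 active = fluorescence ratio B-score at or below minus 3 SD of library scores, with starting-brightness B-score within 2 SD, cut at about -4.2 in these data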;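 also: channel flux triggered by added potassium and thallium sulfate stimulus; B-score of peak minus minimum fluorescence over baseline after thallium stimulus; more negative B-score means stronger Kir2.1 block with less thallium influx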
Target sequence (P35561 whole entry, looked up): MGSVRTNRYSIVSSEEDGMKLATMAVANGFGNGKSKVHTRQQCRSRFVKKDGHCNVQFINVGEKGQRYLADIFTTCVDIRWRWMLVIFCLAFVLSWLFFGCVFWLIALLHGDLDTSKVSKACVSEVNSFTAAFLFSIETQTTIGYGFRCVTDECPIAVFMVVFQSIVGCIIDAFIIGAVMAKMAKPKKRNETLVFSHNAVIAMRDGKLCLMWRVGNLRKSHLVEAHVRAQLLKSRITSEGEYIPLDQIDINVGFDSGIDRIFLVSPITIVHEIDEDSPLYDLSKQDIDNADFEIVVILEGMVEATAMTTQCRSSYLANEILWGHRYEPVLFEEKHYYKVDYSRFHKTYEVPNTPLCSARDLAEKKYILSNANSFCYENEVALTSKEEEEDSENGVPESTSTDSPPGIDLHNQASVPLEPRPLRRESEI
KCNK9 block – human KCNK9 channel inhibition; HEK293 KCNK9, FluxOR thallium flux fluorescence; active compounds read low; hit rate 1.2% among 310,000; B-score at 10 µM; AID 488922;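 active = ratio B-score over 3 SD below the library mean, with starting fluorescence within 5 SD of its mean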;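 also: negative B-score means less thallium flux so channel inhibition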
Of the large screens only hits and unclear results are named; the others gave an inactive call; ! = not confirmed by another sample.

CN(C)S(=O)(=O)Oc1ccsc1C(=O)Nc1ccccc1Cl	none
COc1cccc(CC2(CO)CCCN(Cc3ccc(C)s3)C2)c1 (stereo not given)	none
COc1ccccc1OCCCn1c(=O)oc2ccc(C)cc21	none
CC(C)Cn1c(N)c(C(=O)COC(=O)CCNS(=O)(=O)c2ccccc2)c(=O)n(C)c1=O	none
CS(=O)(=O)N(CCc1ccccc1)CC(=O)N1CCc2ccccc2C1	none
O=C(Nc1cc(Oc2ccccc2)cc([N+](=O)[O-])c1)C12CC3CC(C1)CC(n1cnc(Cl)n1)(C3)C2	KCNQ1 inh 12
Cc1cc(C)cc(NC(=S)N2CCC(NC(=O)c3ccco3)CC2)c1	none
O=C(OCc1cc2ccccc2[nH]c1=O)c1cccc([N+](=O)[O-])c1	none
CN1CCN(C(=O)CN(c2ccccc2)S(=O)(=O)N(C)C)CC1	none (no result: KCNK3 inh)
COc1ccc(S(=O)(=O)N(C)CC(=O)NC2CC2)cc1	none
O=C1CCCN1CCCNS(=O)(=O)c1cccc(F)c1	hERG rescue 4.9
CC1CCN(CCCNC(=O)c2ccc(CSCc3cccc(Cl)c3)o2)CC1	Kir21 block -6.65
Cn1c(CO)cnc1SCC(=O)c1ccc(Cl)cc1	none
Cn1c(-c2c(N)n(C3CCCC3)c3nc4ccccc4nc23)nc2ccccc21	KCNK3 inh -11.3
CCOc1cccc(C(=O)Nc2ccc3oc(Cc4ccc(Cl)cc4)nc3c2)c1	KCNQ1 inh 6
CCOC(=O)c1c(C)oc2c1cc(O)c1ccccc12	none
CCC(CC)N1CCN(C(=O)c2cccc(Cl)c2)CC1	none
COc1ccccc1NC(=O)Cn1cc(C(=O)c2ccco2)c2ccccc21	none
O=C(Nc1ccccc1)Nc1cccc2ccccc12	none
N=c1n(Cc2ccccc2)c2ccccc2n1CC(O)COc1ccc(Cl)cc1Cl (stereo not given)	none
CCOc1ccc(C(Nc2cccnc2)c2cc(Cl)c3cccnc3c2O)cc1 (stereo not given)	KCNQ1 inh 8
COc1cn(-c2ccccc2)nc1C(=O)Nc1ccc(C)cc1	none
CCOC(=O)C(CSCC(=O)c1ccc(Cl)cc1)NC(=O)OC(C)(C)C (stereo not given)	Kir21 block -5.7
CN(Cc1cccc(F)c1)C(=O)c1ccccc1Sc1ccccc1C#N	none
Cc1nn(C)cc1/C=C/C(=O)c1ccc(O)cc1	hERG rescue 6.2
COC(=O)C1=C(C)N(C)C(=S)N(C)C1c1cccc(Br)c1 (stereo not given)	Kir21 block -5
O=C1C(Cl)=C(Nc2ccc3cn[nH]c3c2)C(=O)c2ccccc21	KCNQ1 inh 9
O=C(Nc1nc2ccc(SC(F)F)cc2s1)c1ccc(NS(=O)(=O)c2ccc(F)c(F)c2)cc1	KCNK9 block -6.77
Cc1ccc(OCCOCCN2CCN(C)CC2)c(C(C)(C)C)c1	none
CC(C)N(Cc1ccccc1)C(=S)Nc1ccc(F)cc1	hERG rescue 13.8
Cc1ccc(S(=O)(=O)Nc2c(C)n(C)n(-c3ccccc3)c2=O)cc1C(=O)NCc1ccccc1	none (no result: KCNQ1 inh, hERG rescue, KCNQ1 act, Kir21 block, KCNK9 block)
Cc1ccc(C(OCC(O)CN2CCCCC2)c2ccccc2)cc1 (stereo not given)	none
CC(C)(C)c1ccc(NC(=S)NCc2cccs2)cc1	none
CCN(C[C@H]1N[C@@](Cc2ccccc2)(C(=O)OC)[C@H]2C(=O)N(C)C(=O)[C@@H]12)S(=O)(=O)c1ccc(OC)cc1	none (no result: KCNQ1 inh, hERG rescue, KCNQ1 act, Kir21 block, KCNK9 block)
Cc1ccc(OCc2ccc(C(=O)NNC(=S)NCC3CCCO3)o2)c([N+](=O)[O-])c1 (stereo not given)	none
Cc1ccc(C(C)C)cc1S(=O)(=O)NCc1ccccn1	Kir21 block -5.83
CCN1Cc2c(/C=C/c3ccccc3)nc3ccc(OC)cc3c2N(c2cccc(Cl)c2)C1	Kir21 block -13
C/C(=N\NC(=O)c1nn(C)c(C)c1Br)c1ccc(NC(=O)c2ccoc2C)cc1	KCNK9 block -7.9
CN(CCNC(=O)c1ccc(CS(=O)(=O)c2ccc(Br)cc2)o1)CCc1ccccc1	Kir21 block -4.9
O=[N+]([O-])c1ccc2c(c1)C=C1CCCCC1(N1CCCCC1)O2 (stereo not given)	KCNK9 block -7.44
CCOC(=O)C(C)NC(=O)CCc1nnc2ccc(N3CCCCC3)nn12 (stereo not given)	none
O=C1CCN2C=Nc3cccc4ccc1c2c34	KCNQ1 inh 25
CC12CCC(C(=O)OC3CCCCC3)(OC1=O)C2(C)C (stereo not given)	hERG rescue 5.8
CC(C)c1ccc(NC(=O)C(c2ccc3c(c2)OCO3)N2CCCCC2)cc1 (stereo not given)	KCNK9 block -7.4
COc1ccc(C)cc1NS(=O)(=O)c1ccc2c(c1)N(C)CCO2	Kir21 block -5.62
CCC(OC(=O)c1cc2sccc2n1C)C(=O)NCc1ccco1 (stereo not given)	none
CCCCn1nc(C(=O)NC2CCCCCC2)c2ccccc2c1=O	none (no result: KCNQ1 inh, hERG rescue, KCNQ1 act, Kir21 block, KCNK9 block)
CCOc1ncccc1C(=O)OC(C)C(=O)Nc1ccc(Cl)cn1 (stereo not given)	none (no result: KCNQ1 inh, hERG rescue, KCNQ1 act, Kir21 block, KCNK9 block)
O=C(O)c1cccc(NC(=O)C23CC4CC(C2)CC(n2cnc(Cl)n2)(C4)C3)c1	none
O=c1[nH]c(SCc2nc3ccccc3c(=O)n2-c2ccccc2C(F)(F)F)nc2ccccc12	KCNK9 block -6.6
COC(=O)c1ccc(C2N=C(c3cccs3)CC(c3ccccc3O)N2)cc1 (stereo not given)	KCNQ1 inh 7
Cc1cccc(OCC(O)Cn2c(=N)n(CCN3CCCCC3)c3ccccc32)c1 (stereo not given)	Kir21 block -4.21
C[C@@H]1NC(=O)c2cc([N+](=O)[O-])cc(I)c2NCCCC[C@@H](C(N)=O)NC(=O)[C@H](CC(N)=O)NC1=O	none (no result: KCNQ1 inh, hERG rescue, KCNQ1 act, Kir21 block, KCNK9 block)
Cc1ccc(S(=O)(=O)/C(C#N)=C/c2c(N3CCN(Cc4ccccc4)CC3)nc3ccccn3c2=O)cc1	KCNK3 inh -11
CCCCCn1cnnc1SCC(=O)c1ccc2c(c1)OCO2	none (no result: KCNQ1 inh, hERG rescue, KCNQ1 act, Kir21 block, KCNK9 block)
CC(C)N1CCc2c(sc(NC(=O)c3nc4ccccc4s3)c2C(N)=O)C1	none
CSCCC(=O)N1CCCC(N(C)CCc2ccccc2)C1 (stereo not given)	none
O=C(Nc1cc([N+](=O)[O-])ccc1N1CCOCC1)c1ccco1	hERG rescue 13.5
COc1ccc(OC)c(NC(=O)c2cccc(NC(=O)c3ccccc3C(=O)O)c2)c1	none
COc1cccc(Oc2ccc(C(F)(F)F)cc2NC(=O)c2cccc(F)c2)c1	none
Cc1ccc(Cl)cc1NC(=S)N/N=C/c1cccc2ccccc12	hERG rescue 8.5, KCNQ1 act 11
CCOC(=O)N1CCC2CC1c1cc(-c3cccc(OC)c3)ccc12 (stereo not given)	none (no result: KCNQ1 inh, hERG rescue, KCNQ1 act, Kir21 block, KCNK9 block)
CCc1ccccc1N(CC(=O)N1CCCCCC1)S(C)(=O)=O	none
CC(C)NC1=C(Cl)C(=O)c2ccccc2C1=O	hERG rescue 4.9
COc1ccc(C[C@H]2CN3C(=NC[C@@H]3Cc3ccccc3)N2CCNC(=O)c2ccc(C)c(Br)c2)cc1	KCNQ1 inh 9, Kir21 block -4.2
COC(=O)/C=C1\SC(=NC(=O)c2ccc(-c3ccccc3)cc2)NC1=O	none (no result: KCNQ1 inh, hERG rescue, KCNQ1 act, Kir21 block, KCNK9 block)
